Reference: PMC6904512 (Molecular microbiology, 2019)

Legend:
EcIMPDH/WT = EcIMPDH/WT (Escherichia coli, UniProt P0ADG7); assay: biochemical; assay type: biochemical
EcIMPDH/D243G = EcIMPDH/D243G (Escherichia coli, UniProt P0ADG7, D243G); assay: biochemical; assay type: biochemical
AbIMPDH = AbIMPDH (Acinetobacter baumannii, UniProt D0CF46); assay: biochemical; assay type: biochemical
[1] = tested on: E. coli strains containing WT and mutant IMPDH; assay: Growth of engineered E. coli strains with WT or mutant IMPDH; assay type: cell-based, Escherichia coli
Summary of the method: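 E. coli strains carrying WT or mutant IMPDH (guaB) were precultured overnight to saturation in M9 + 1 mM IPTG + 2 g/L glucose. They were diluted 100-fold into M9 salts with 300 mg/L thiamine, 1 mM IPTG and the carbon source; for coumarate, 1 g/L with or without 5 mg/L guanosine (~18 μM). Triplicate cultures were read at OD600 in a plate reader, growth rates were curve-fitted, and standard deviation was taken over three biological replicates.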

EcIMPDH/WT, sequence (P0ADG7 whole entry): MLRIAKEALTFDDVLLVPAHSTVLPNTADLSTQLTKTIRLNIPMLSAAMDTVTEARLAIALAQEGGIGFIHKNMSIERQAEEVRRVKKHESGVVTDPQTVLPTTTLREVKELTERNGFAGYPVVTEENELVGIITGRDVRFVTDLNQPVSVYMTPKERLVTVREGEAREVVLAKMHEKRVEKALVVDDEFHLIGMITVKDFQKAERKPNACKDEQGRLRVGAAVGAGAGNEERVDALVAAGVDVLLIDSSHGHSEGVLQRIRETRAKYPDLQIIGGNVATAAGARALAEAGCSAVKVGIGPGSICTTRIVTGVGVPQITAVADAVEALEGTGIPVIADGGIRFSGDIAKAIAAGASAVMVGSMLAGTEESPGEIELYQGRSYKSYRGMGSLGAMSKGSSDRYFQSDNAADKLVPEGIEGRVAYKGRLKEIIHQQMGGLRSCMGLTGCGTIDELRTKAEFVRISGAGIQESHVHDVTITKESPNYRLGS
EcIMPDH/D243G, sequence (P0ADG7 whole entry D243G): as the sequence (P0ADG7 whole entry) above, with D243G counted along it

O=Cc1ccc(O)cc1 [4-hydroxybenzaldehyde]
Ki (EcIMPDH/WT; Ki,app(4HB), EcIMPDH/WT, 20 nM enzyme, 12 μM IMP, 500 μM NAD+, pH 7.0): 320 ± 30 µM | Inhibition mechanism with respect to IMP (EcIMPDH/WT; wild type EcIMPDH): uncompetitive inhibitor | Inhibition mechanism with respect to NAD+ (EcIMPDH/WT; wild type EcIMPDH): noncompetitive (mixed) inhibitor | Inhibition mechanism with respect to IMP (EcIMPDH/D243G; D243G EcIMPDH): uncompetitive inhibitor | Inhibition mechanism with respect to NAD+ (EcIMPDH/D243G; D243G EcIMPDH): noncompetitive (mixed) inhibitor | Ki (EcIMPDH/D243G; Ki,app(4HB), EcIMPDH/D243G, 20 nM enzyme, 12 μM IMP, 500 μM NAD+, pH 7.0): 1250 ± 50 µM | Ki (AbIMPDH): 720 ± 30 µM

NC(=O)c1ccc[n+]([C@@H]2O[C@H](COP(=O)([O-])OP(=O)(O)OC[C@H]3O[C@@H](n4cnc5c(N)ncnc54)[C@H](O)[C@@H]3O)[C@@H](O)[C@H]2O)c1 [NAD]
Kii(NAD) (EcIMPDH/WT; EcIMPDH/WT, substrate inhibition by NAD, fixed 1.2 mM IMP): 4300 ± 530 µM | Km (EcIMPDH/WT; read-out: Km(NAD), EcIMPDH/WT, fixed 1.2 mM IMP, 50 nM enzyme): 210 ± 20 µM | Kii(NAD) (EcIMPDH/D243G; EcIMPDH/D243G, substrate inhibition by NAD, fixed 1.2 mM IMP): 3500 ± 690 µM | Km (EcIMPDH/D243G; read-out: Km(NAD), EcIMPDH/D243G, fixed 1.2 mM IMP, 50 nM enzyme): 210 ± 40 µM | Kii(NAD) (AbIMPDH; AbIMPDH, substrate inhibition by NAD, fixed 1.2 mM IMP): 10600 ± 1100 µM | Km (AbIMPDH; read-out: Km(NAD), AbIMPDH, fixed 1.2 mM IMP, 50 nM enzyme): 208 ± 17 µM

Nc1nc2c(ncn2[C@@H]2O[C@H](CO)[C@@H](O)[C@H]2O)c(=O)[nH]1 [guanosine]
Effect of added guanosine on inhibition by 4-hydroxybenzaldehyde ([1]; strain JME129 (wild-type guaB), growth with glucose (Figure S6)): relieved inhibition | Effect of added guanosine on growth with coumarate ([1]; strain with wild-type IMPDH, 1 g/L coumarate, 5 mg/L guanosine): increased growth with coumarate
